Test results from ChEMBL document CHEMBL1122346, “Antihypertensive activity of 6-arylpyrido[2,3-d]pyrimidin-7-amine derivatives. 2. 7-Acyl amide analogues” (J Med Chem, 1983).
≈ marks a conversion by molar mass, not a printed value. Where “and” joins values, the source holds several entries; their conditions need not be identical. Equal values may be shown once. Blank lines part the entries; values can stand above or below the compound they belong to.

Key:
[1] = system: Rattus norvegicus; test: Antihypertensive activity rating in conscious SHR after 24 h post dose at 10 mg/kg (po); 0=No significant reduction; assay type: functional
[2] = species: Rattus norvegicus; test: Maximum percent decrease in blood pressure in SHR ( hour post dose in parentheses); assay type: functional
[3] = system: Rattus norvegicus; test: Antihypertensive activity rating in conscious SHR after 10 hr post dose at 10 mg/kg (po); Range 20-30%; assay type: functional
[4] = system: Rattus norvegicus; test: Antihypertensive activity rating in conscious SHR after 2 hr post dose at 10 mg/kg (po); Range 10-20%; assay type: functional
[5] = system: Rattus norvegicus; test: Antihypertensive activity rating in conscious SHR after 10 hr post dose at 50 mg/kg (po); Range 20-30%; assay type: functional
[6] = system: Rattus norvegicus; test: Antihypertensive activity rating in conscious SHR after 18 hr post dose at 50 mg/kg (po); assay type: functional
[7] = system: Rattus norvegicus; test: Antihypertensive activity in conscious spontaneously hypertensive rats 2 hr following 50 mg/kg p.o.; No significant reduction.; assay type: functional; conditions: route oral
[8] = system: Rattus norvegicus; test: Antihypertensive activity rating in conscious SHR after 2 hr post dose at 50 mg/kg (po); Range 20-30%; assay type: functional
[9] = system: Rattus norvegicus; test: Antihypertensive activity in conscious spontaneously hypertensive rats 24 hr following 50 mg/kg p.o.; No significant reduction.; assay type: functional; conditions: route oral
[10] = system: Rattus norvegicus; test: Antihypertensive activity in conscious spontaneously hypertensive rats 10 hr following 50 mg/kg p.o.; Range 10-20%.; assay type: functional; conditions: route oral
[11] = pKa value, measured in 67% of DMF; assay type: physicochemical; conditions: 67% DMF
Method in brief: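 Dissociation constants were found by potentiometric titration in 67% N,N-dimethylformamide/water.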

[12] = Half-life measured in 1:1 ratio of MeOH and phosphate buffer at pH 7; Stable; assay type: ADME
Method in brief: (§1)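 Hydrolytic stability was tested at room temperature on solutions of ca. 0.001-0.002%. Media were 0.1 N HCl (pH ~1.5), 50% MeOH/pH 7 phosphate buffer (pH ~8.0), and 50% MeOH/0.05 N aqueous NaOH (pH ~12.2). Changes in the UV spectrum were followed over 2 weeks.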

[13] = Half-life measured in 0.1 N HCl; Stable; assay type: ADME; conditions: buffer; method in brief: as §1
[14] = Half-life measured in 1:1 ratio of MeOH and 0.1 N NaOH; assay type: ADME; conditions: 1:1 MeOH / 0.1 N NaOH; method in brief: as §1
[15] = system: Rattus norvegicus; test: Antihypertensive activity in conscious spontaneously hypertensive rats 10 hr following 50 mg/kg p.o.; No significant reduction.; assay type: functional; conditions: route oral
[16] = system: Rattus norvegicus; test: Antihypertensive activity rating in conscious SHR after 24 h post dose at 10 mg/kg (po); Range 10-20%; assay type: functional
[17] = system: Rattus norvegicus; test: Antihypertensive activity rating in conscious SHR after 10 hr post dose at 10 mg/kg (po); Range 10-20%; assay type: functional
[18] = system: Rattus norvegicus; test: Antihypertensive activity rating in conscious SHR after 10 hr post dose at 10 mg/kg (po); 0=No significant reduction; assay type: functional
[19] = system: Rattus norvegicus; test: Antihypertensive activity rating in conscious SHR after 2 hr post dose at 10 mg/kg (po); 0=No significant reduction; assay type: functional
[20] = Solubility, determined in 0.1 N HCl; assay type: physicochemical; conditions: read-out: S
Method in brief: (§2)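 Dissolved compound was quantified by UV absorption. For the pH 7 value, the acidic solution was brought to pH 7 to give the unprotonated base, the precipitate was removed, and the supernatant was assayed again by UV.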

[21] = Solubility, determined in phosphate buffer at pH 7; assay type: physicochemical; method in brief: as §2
[22] = Half-life measured in 0.1 N HCl; assay type: ADME; method in brief: as §1
[23] = Half-life measured in 1:1 ratio of MeOH and phosphate buffer at pH 7; assay type: ADME; conditions: 1:1 MeOH / phosphate buffer; method in brief: as §1
[24] = system: Rattus norvegicus; test: Antihypertensive activity rating in conscious SHR after 24-72 hr post dose at 10 mg/kg (po); Range 10-20%; assay type: functional
[25] = system: Rattus norvegicus; test: Antihypertensive activity rating in conscious SHR after 10 hr post dose at 50 mg/kg (po); assay type: functional
[26] = system: Rattus norvegicus; test: Antihypertensive activity rating in conscious SHR after 2 hr post dose at 10 mg/kg (po); Range 20-30%; assay type: functional
[27] = system: Rattus norvegicus; test: Antihypertensive activity rating in conscious SHR after 2 hr post dose at 50 mg/kg (po); assay type: functional
[28] = pKa value, measured in 67% DMF/water
[29] = system: Rattus norvegicus; test: Antihypertensive activity rating in conscious SHR after 24 h post dose at 50 mg/kg (po); Range 20-30%; assay type: functional
[30] = system: Rattus norvegicus; test: Antihypertensive activity rating in conscious SHR after 2 hr post dose at 50 mg/kg (po); Range 10-20%; assay type: functional
[31] = system: Rattus norvegicus; test: Antihypertensive activity rating in conscious SHR after 24 hr post dose at 50 mg/kg (po); Range 10-20%; assay type: functional
[32] = system: Rattus norvegicus; test: Antihypertensive activity rating in conscious SHR after 24 hr post dose at 50 mg/kg (po)v; assay type: functional
[33] = system: Rattus norvegicus; test: Antihypertensive activity rating in conscious SHR after 18 hr post dose at 50 mg/kg (po); Range 20-30%; assay type: functional

SMILES: Cc1ncc2cc(-c3c(Cl)cccc3Cl)c(NC(=O)CCl)nc2n1
Activity rating [1]: 0%
Decrease [2]: 24%
Activity rating [3]: 20%
Activity rating [4]: 10%

SMILES: CC(=O)Nc1ncc2cc(-c3c(Cl)cccc3Cl)c(NC(C)=O)nc2n1
Decrease [2]: 32%
Activity rating [5]: 20%
Activity rating [6]: >30%
Activity rating [7]: 0%

SMILES: C/N=C(\N)Nc1nc2nc(C)ncc2cc1-c1c(Cl)cccc1Cl
Activity rating [8]: 20%
Activity rating [9]: 0%
Decrease [2]: 24%
Activity rating [10]: 10%

pKa [11]: 4.2
T1/2 [12]: Stable
T1/2 [13]: Stable
half-life [14]: 1.6 h
SMILES: CC(=O)N(C)c1nc2nc(C)ncc2cc1-c1c(Cl)cccc1Cl
Activity rating [9]: 0%
Activity rating [15]: 0%
Activity rating [7]: 0%

SMILES: Cc1ncc2cc(-c3c(Cl)cccc3Cl)c(NC(=O)c3ccncc3)nc2n1
Activity rating [16]: 10%
Decrease [2]: 18%
Activity rating [17]: 10%
Activity rating [4]: 10%

SMILES: C/N=C(\NC)Nc1nc2nc(C)ncc2cc1-c1c(Cl)cccc1Cl
Activity rating [8]: 20%
Activity rating [9]: 0%
Decrease [2]: 24%
Activity rating [10]: 10%

SMILES: COc1ccccc1C(=O)Nc1nc2nc(C)ncc2cc1-c1c(Cl)cccc1Cl
Activity rating [1]: 0%
Activity rating [18]: 0%
Activity rating [19]: 0%

solubility [20]: 34.2 mg/mL (≈ 98.5 mM)
solubility [21]: 6.05 mg/mL (≈ 17.4 mM)
pKa [11]: 4.1
half-life [22]: 12.5 h
half-life [14]: < 0.0833 h
half-life [23]: 60 h
pKa [28]: 12.8
SMILES: CC(=O)Nc1nc2nc(C)ncc2cc1-c1c(Cl)cccc1Cl
Activity rating [24]: 10%
Decrease [2]: 45%
Activity rating [3]: 20%
Activity rating [25]: >30%
Activity rating [6]: >30%
Activity rating [26]: 20%
Activity rating [27]: >30%

SMILES: Cc1ncc2cc(-c3c(Cl)cccc3Cl)c(NC(=O)c3ccccc3)nc2n1
Activity rating [8]: 20%
Activity rating [29]: 20%
Decrease [2]: 30%
Activity rating [5]: 20%

SMILES: C/C(=N\c1nc2nc(C)ncc2cc1-c1c(Cl)cccc1Cl)N(C)C
Activity rating [30]: 10%
Activity rating [31]: 10%
Decrease [2]: 18%
Activity rating [15]: 0%

SMILES: CC(=O)Nc1nc2ncncc2cc1-c1ccccc1Br
Activity rating [30]: 10%
Activity rating [32]: 0%
Decrease [2]: 19%
Activity rating [10]: 10%

SMILES: Cc1ncc2cc(-c3c(Cl)cccc3Cl)c(NS(C)(=O)=O)nc2n1
Activity rating [30]: 10%
Activity rating [1]: 0%
Activity rating [29]: 20%
Decrease [2]: 22%
Activity rating [18]: 0%
Activity rating [10]: 10%
Activity rating [19]: 0%

SMILES: CNc1nc2nc(C)ncc2cc1-c1c(Cl)cccc1Cl
Activity rating [30]: 10%
Decrease [2]: 21%
Activity rating [10]: 10%
Activity rating [33]: 20%

solubility [20]: 26.6 mg/mL (≈ 64.8 mM)
solubility [21]: 2.63 mg/mL (≈ 6.41 mM)
pKa [11]: 4.1
T1/2 [13]: Stable
half-life [14]: 4 h
half-life [23]: 54 h
pKa [28]: 9.8
SMILES: Cc1ncc2cc(-c3c(Cl)cccc3Cl)c(NC(=O)c3cccnc3)nc2n1
Activity rating [30]: 10%
Activity rating [24]: 10%
Decrease [2]: 26%
Activity rating [5]: 20%
Activity rating [4]: 10%

SMILES: Cc1ncc2cc(-c3c(Cl)cccc3Cl)c(NC(=O)N(C)C)nc2n1
Activity rating [30]: 10%
Activity rating [29]: 20%
Decrease [2]: 26%
Activity rating [10]: 10%

SMILES: NNc1nncc2ccccc12 [HYDRALAZINE]
Activity rating [16]: 10%
Decrease [2]: 51% and 27%
Activity rating [3]: 20%
